PAFAH1B3 inh: PAFAH1B3 (human) inhibition; AID 492972; hit rate 0.28% among 340,000; recombinant PAFAH1B3, FP-rhodamine probe, fluorescence polarization; Q15102; inhibition, % at 3.39 µM;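 active = inhibition above the screen-wide average of all tested compounds plus 3 SD, cut at about 25% in these data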;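 also: 0% = enzyme with DMSO only and 100% = wells lacking PAFAH1B3 protein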
Target sequence (Q15102 whole entry, looked up): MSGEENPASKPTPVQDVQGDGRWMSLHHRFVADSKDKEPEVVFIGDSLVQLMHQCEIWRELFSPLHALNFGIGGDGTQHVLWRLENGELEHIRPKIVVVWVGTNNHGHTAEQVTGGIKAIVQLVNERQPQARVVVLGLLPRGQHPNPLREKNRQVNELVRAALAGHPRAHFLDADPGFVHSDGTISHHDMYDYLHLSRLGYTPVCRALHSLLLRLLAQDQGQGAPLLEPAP
pPAFAH inh: pPAFAH (human) enzyme inhibition. inhibition, % at 3.39 µM. Q13093. hit rate 1.5% among 330,000. recombinant pPAFAH, FP-rhodamine probe fluorescence polarization. AID 463082;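 active = inhibition above the mean inhibition across the screen plus 3 SD, cut at about 25% in these data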;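 also: inhibitors block binding of the rhodamine activity-based probe so polarization drops; 0% = enzyme with DMSO and 100% = wells lacking pPAFAH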
PAFAH2 inh: PAFAH2 (human) inhibition | Q99487 | recombinant PAFAH2, FP-rhodamine activity probe, fluorescence polarization | hit rate 0.99% among 340,000 | AID 492956 | inhibition, % at 3.39 µM;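 active = inhibition above the mean over all tested compounds plus 3 SD, cut at about 30% in these data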;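 also: inhibitors block probe labeling of enzyme so polarization drops; 0% = enzyme with DMSO and 100% = wells lacking PAFAH2 protein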
NR3A LBD binder: modulates the human NR3A ligand-binding domain | NR3A LBD differential scanning fluorimetry, Tm shift; 0% = protein alone, 100% = glycine-bound protein | Tm shift relative to glycine control, % at 25 µM | hit rate 2.5% among 340,000;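 active = melting temperature shift of at least 10% of the positive control shift, at one fixed dose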
PAFAH1B2 inh: PAFAH1B2 (human) inhibition; recombinant PAFAH1B2, FP-rhodamine activity probe, fluorescence polarization; inhibition, % at 3.39 µM; hit rate 1.2% among 340,000; AID 492953;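 active = inhibition above the mean of all tested compounds plus 3 SD, cut at about 24% in these data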;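 also: 0% = enzyme with DMSO and 100% = wells lacking PAFAH1B2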
UCH37 DUB inh: blocks the human deubiquitinase UCH37 | Q9Y5K5 | purified proteasome/UCH37, Ub-AMC cleavage fluorescence | inhibition, % (no concentration beside the values) | hit rate 0.33% among 330,000 | AID 588478;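 active = mean inhibition over replicate wells above about 20%, limit read from the data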;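 also: 0% = compound-free wells with enzyme and 100% = wells lacking proteasome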
Target sequence (Q9Y5K5 whole entry, looked up): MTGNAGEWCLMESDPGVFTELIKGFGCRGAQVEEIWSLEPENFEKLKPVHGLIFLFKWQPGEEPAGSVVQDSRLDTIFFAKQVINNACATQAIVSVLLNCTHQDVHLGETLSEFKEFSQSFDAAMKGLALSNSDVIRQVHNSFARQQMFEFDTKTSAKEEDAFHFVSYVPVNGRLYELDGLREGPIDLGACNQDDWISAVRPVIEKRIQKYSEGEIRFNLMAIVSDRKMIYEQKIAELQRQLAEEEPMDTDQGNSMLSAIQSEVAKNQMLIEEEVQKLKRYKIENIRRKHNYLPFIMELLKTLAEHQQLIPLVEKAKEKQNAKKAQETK
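Material: Human UCH37 enzyme supplied as purified proteasome complex | Schedule: 30 min preincubation with enzyme, 25 min cleavage at room temperature | Detection: AMC fluorescence 355/460 nm | Measure: % inhibition of Ub-AMC cleavage fluorescence | Controls: Wells without proteasome as full block, compound-free enzyme plus substrate as uninhibited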
* = called active by the depositor; . = no result shown. This is a sample that favours compounds with a hit; in the whole collection about 4.8% have one here.

SMILES | PAFAH1B3 inh | pPAFAH inh | PAFAH2 inh | NR3A LBD binder | PAFAH1B2 inh | UCH37 DUB inh
CC(CCN1CCc2nc(-c3ccccc3)c(-c3ccccc3)cc2C1)=NO[C@@H](C)c1cc(-c2c(C)cc(C)cc2C)no1 | . | . | . | . | . | -2
COC(=O)c1cccc(NC(=S)Nc2ccccc2Cl)c1 | 8 | -5 | -3 | -1 | 5 | 0
Nc1ccc(C(=O)NN=Cc2cc(N=Nc3cccc4ccccc34)ccc2O)cc1 | . | . | . | . | . | 7
FC(F)(F)c1ccccc1C=Nn1c(C2CCCCC2)n[nH]c1=S | . | . | . | . | . | 7
O=C(CCc1ccc(S(=O)(=O)N2CCOCC2)cc1)NN=Cc1ccc(O)c(O)c1O | . | . | . | . | . | 7
Cc1ccc(/C=C2\SC(N)=NC2=O)s1 | 4 | -1 | 0 | -2 | 2 | 5
Cc1ccc2[nH]c3c(N4CCN(Cc5ccccc5)CC4)ncnc3c2c1 | -4 | 4 | 8 | -9 | 5 | -47
CCOC(=O)C1CCN(C(=O)Cn2ncc3c([nH]c4ccccc43)c2=O)CC1 | 2 | 6 | 11 | 13* | -1 | 0
C=CCn1c(SCC(=O)c2cccs2)nc2sc(C)cc2c1=O | 4 | 25* | 1 | 6 | 0 | 5
Cc1ccsc1C=NNc1nc(Cl)c(Cl)cc1Cl | . | . | . | . | . | -11
Cc1ccc(C(=O)ON=C(c2nonc2N)N(C)C)cc1 | . | . | . | . | . | 6
O=C(NCC1CCCO1)c1ccc(COc2ccc(Cl)cc2)cc1 (stereo not given) | -2 | 5 | 3 | -1 | 29* | 4
COc1ccccc1-c1cc(C(=O)NN=Cc2cccs2)c2ccccc2n1 | . | . | . | . | . | 1
COc1ccc(-n2nnc3c(=O)n(CC(=O)N4CCCc5ccccc54)cnc32)cc1 | -8 | 6 | -2 | 12* | -7 | -2
O=C(COC(=O)c1cccc(S(=O)(=O)N2CCN(c3ccccc3)CC2)c1)NCc1ccco1 | 9 | 26* | 15 | 0 | 5 | 1
Cc1sc(N(C(=O)CCc2ccccc2)c2ccc(C(=O)O)cc2)nc1-c1ccccc1 | 7 | 25* | 4 | -2 | 34* | 1
COc1ccc(-c2cc(C(=O)NN=Cc3ccc4c(c3)OCO4)c3ccccc3n2)c(OC)c1 | . | . | . | . | . | -16
Clc1ccc(Nc2ccc(NCc3ccccc3)nn2)cc1 | 4 | 13 | 6 | 24* | 5 | 1
Cn1cc(C2CC(c3ccccc3)=NN2C(=O)c2ccccc2)c2ccccc21 (stereo not given) | 8 | 6 | 9 | -1 | 4 | 4
COc1ccc(-c2csc(NC(CO)c3nc4ccccc4n3Cc3ccc(C)cc3)n2)cc1 (stereo not given) | -5 | 8 | 1 | -1 | 4 | -1
COc1ccc(OC)c2[nH]c(C(=O)N/N=C/c3ccccc3O)cc12 | 42* | 19 | 30* | 18* | 34* | .
Cc1cccc(C(=O)NCC(=O)NNC(=O)c2ccccc2O)c1 | 7 | 4 | 8 | 14* | 6 | -12
O=C(O)/C=C/c1cccc(NC(=O)Nc2ccc([N+](=O)[O-])cc2)c1 | 3 | -2 | 0 | 18* | 1 | 10
O=C(CC(SCCO)c1ccc([N+](=O)[O-])cc1)c1ccco1 (stereo not given) | -4 | 3 | 6 | 40* | 4 | 3
CN(CC(=O)Nc1ccc(Cl)cc1)C(=O)c1ccc(NS(=O)(=O)c2ccc3[nH]c(=O)[nH]c3c2)cc1 | 2 | -1 | -5 | -3 | -6 | 5
SMILES | PAFAH1B3 inh | pPAFAH inh | PAFAH2 inh | NR3A LBD binder | PAFAH1B2 inh | UCH37 DUB inh
O=C(NN=Cc1ccccc1O)C1CC(=O)N(c2ccc(F)cc2)C1 (stereo not given) | . | . | . | . | . | -40
O=C(NN=Cc1cccs1)c1cccs1 | . | . | . | . | . | 6
Cc1ccc(/C=C2\SC(=S)N(CCC(=O)NNC(=O)c3cccc(O)c3)C2=O)cc1 | -46 | -9 | -70 | 24* | -22 | 8
Cc1ccc(C)c(N2CCN(S(=O)(=O)c3ccc4c(c3)NC(=O)CO4)CC2)c1 | 2 | 7 | -3 | 11* | -6 | 3
COc1ccc([N+](=O)[O-])cc1C=NNC(=O)/C(=C\c1cccs1)NC(=O)c1ccccc1 | . | . | . | . | . | 11
O=C(COc1ccccc1Cl)Nc1ccc(NC(=O)c2ccco2)cc1 | 8 | 2 | -5 | 15* | 5 | -65
O=C1C(=C(I)I)c2ccccc2-c2ccccc21 | 13 | . | 8 | 1 | -4 | .
CC1(C)C=Cc2c(ccc3c2OC[C@H](c2ccc(O)cc2O)C3)O1 | 13 | -4 | 15 | 19* | 6 | .
O=[N+]([O-])c1ccccc1/C=C/C=NNc1ccc(S(=O)(=O)Nc2ccc(Cl)cc2)cc1[N+](=O)[O-] | . | . | . | . | . | 12
CCCCN1C(=O)C(=c2sc3nc(=O)c(-c4ccccc4)nn3c2=O)c2ccccc21 | . | . | . | . | . | -1
COC(=O)c1cccc(S(=O)(=O)N2CCC(C)CC2)c1 | -5 | 8 | -3 | 0 | 26* | 3
CCCOc1ccc(C(=O)Nc2ccc(NC(=O)c3cccs3)cc2)cc1 | -4 | 1 | 7 | 14* | -2 | -8
O=c1[nH]c(-[n+]2ccccc2)c(C=NNC([S-])=Nc2ccccc2)s1 | . | . | . | . | . | 13
O=C(CSc1nc2ccccc2c(=O)[nH]1)c1ccc(O)c(O)c1 | 18 | 33* | 49* | -6 | 10 | 10
COC(=O)NN=C1CCCc2ccccc21 | . | . | . | . | . | 1
COc1cc(C(=O)N2CCN(C(=O)COc3ccc4ccccc4c3)CC2)cc(OC)c1OC | 9 | 7 | 2 | 1 | 2 | 28*
Nc1c(Cl)ncnc1N/N=C/c1cccc(O)c1 | 9 | 2 | -1 | 24* | 1 | .
CCn1ncc(C=NNC(=O)c2csc3ccccc23)c1C | . | . | . | . | . | 2
O=[N+]([O-])CC(c1ccccc1)c1c[nH]c2ccccc12 (stereo not given) | . | -2 | . | -6 | . | 4
Br/C(C=NNc1nc(N2CCOCC2)nc(N2CCOCC2)n1)=C/c1ccccc1 | . | . | . | . | . | 7
O=C(Nc1ccc(-c2cn3ccsc3n2)cc1)C1COc2ccccc2O1 (stereo not given) | -3 | 7 | 7 | 24* | 3 | 1
O=C(NN=Cc1ccc(O)c(O)c1)c1ccc(CSc2cccc3cccnc23)cc1 | . | . | . | . | . | -17
CC(=NN=C(N)SC1CC(=O)N(c2ccc(Cl)cc2)C1=O)c1cccs1 (stereo not given) | . | . | . | . | . | 6
CN(N=Cc1ccc(Cl)cc1)c1ncc(Cl)cc1C(F)(F)F | . | . | . | . | . | 7
C/C=C/c1ccc(OCC(=O)OCc2csc(Nc3ccc(C)cc3)n2)c(OC)c1 | 1 | 11 | -2 | -4 | 3 | 1
Cc1ccc(O)c(N=CC2=C(O)c3ccccc3C2=O)c1 | 12 | 30* | 5 | -12 | 7 | 15
O=C(Nc1ccc2ncccc2c1)c1ccccc1Br | 2 | -1 | -7 | 18* | -1 | 6
Cc1nn(CCCC(=O)NCc2ccc(Cl)cc2)c(C)c1[N+](=O)[O-] | 0 | 3 | -1 | 12* | 1 | 6

Compound activity (PubChem BioAssay)
